Activity, inhibition and IC50 data for six compounds are collected here from ChEMBL document CHEMBL4422642, “Antiproliferative and Antimigratory Effects of a Novel YAP-TEAD Interaction Inhibitor Identified Using in Silico Molecular Docking” (J Med Chem, 2019).

As usually defined, the inhibition is the drop in the measured response relative to a control, in per cent. For orientation: IC50 means the point on the concentration scale where inhibition reaches its midpoint. Read a low IC50 as higher potency.

Data set [1] concerns HeLa. The data set is described as follows: Cytotoxicity against human HeLa cells assessed as reduction in cell viability by measuring ethidium homodimer-1 uptake at 100 uM preincubated for 10 mins followed by ethidium homodimer-1 addition measured after 10 mins by fluorescence assay. The format is cell-based. The procedure, abridged:
(§1)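 Live/dead cell viability assay in HeLa cells. Maximum death was set by treating cells 10 min with 0.1% Triton-X, then 10 min with 0.4 μM ethidium homodimer-1. Fluorescence was read on a plate reader.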

For data set [2], the system named is HeLa. The data set is described as follows: Inhibition of TEAD (unknown origin) expressed in human HeLa cells at 100 uM after 6 hrs by nanoluciferase reporter gene assay relative to control. Format: cell-based. A digest of the protocol:
(§2)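 HeLa cells stably transduced with a lentiviral 8×TEAD-element secreted nanoluciferase reporter were seeded at 2 × 10^4 cells/well and grown 48 h. They were washed and treated with compound for 2 h, washed again and re-treated for 4 h. Secreted nanoluciferase in the conditioned medium was assayed with NanoGlo; n = 3.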

For data set [3], the system named is HeLa. The data set is described as follows: Cytotoxicity against human HeLa cells assessed as reduction in cell viability by measuring ethidium homodimer-1 uptake up to 150 uM preincubated for 10 mins followed by ethidium homodimer-1 addition measured after 10 mins by fluorescence assay. The format is cell-based. A digest of the protocol:
as §1

Data set [4] deals with HeLa. The data set is described as follows: Inhibition of TEAD (unknown origin) expressed in human HeLa cells up to 150 uM after 6 hrs by nanoluciferase reporter gene assay. The format is cell-based. The procedure, abridged: as §2
A general note: A reporter such as luciferase makes a cellular process visible.

Data set [5] deals with HeLa. The data set is described as follows: Antiproliferative activity against human HeLa cells assessed as reduction in EdU incorporation after 24 hrs by Hoechst 33342 staining-based fluorescence assay. The format is functional, cell-based. The procedure, abridged: (§3)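 Click-iT EdU assay. Cells were treated with compound for 24 h total, with 10 μM EdU present for the final labeling period. Cells were then fixed in 4% formaldehyde, stained for EdU and counterstained with Hoechst 33342 for 20 min. EdU-positive nuclei were counted in at least three fields per well; n = 4.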

Data set [6] deals with VSMC. The data set is described as follows: Inhibition of 36B4 m-RNA expression in rat VSMC up to 80 uM incubated for 2 hrs followed by compound wash out and re-treatment for 4 hrs by NanoGlo assay. Format: functional, cell-based.
For data set [7], the system named is VSMC. The data set is described as follows: Antimigratory activity in rat VSMC incubated for overnight followed by media replacement and measured every hour for 24 hrs by phase contrast microscopic analysis. Format: functional, cell-based. The procedure, abridged: (§4)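 IncuCyte real-time scratch wound assay. Cells were seeded in 96-well plates and grown 36 h, then pretreated overnight with compound. Wells were scratched and the medium was replaced with compound-containing medium. Phase-contrast images of the wound were taken hourly for 24 h and relative wound confluence was calculated; n = 4.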

Data set [8] concerns the target T1, Transcriptional enhancer factor TEF-1 (Homo sapiens, UniProt P28347). The data set is described as follows: Inhibition of NL-tagged YAP (unknown origin) interaction with myc-tagged human TEAD1 preincubated for 1 hr followed by NL-tagged YAP addition by NanoGlo assay. The procedure, abridged:
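Myc-TEAD1 from transfected HeLa lysate was captured with anti-myc antibody on protein-G-coated 96-well plates. Wells were pretreated with compound in PBS for 1 h at 4 °C, then co-incubated with lysate from HeLa cells expressing YAP–nanoluciferase. After four PBS washes, bound YAP–NL was read with NanoGlo.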

The target of data set [9] is T1, Transcriptional enhancer factor TEF-1. The data set is described as follows: Inhibition of GFP-tagged YAP1 (unknown origin) interaction with myc-tagged human TEAD1 expressed in human HeLa cells by measuring GFP-Trap at 200 uM incubated for 30 mins with myc-tagged human TEAD1 lysate followed by GFP-tagged YAP1 lysate addition measured after 30 mins by Western blot based immunoprecipitation assay. Format: cell-based. A digest of the protocol:
(§5)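 Myc-TEAD1 and GFP-YAP1 were expressed separately in transfected HeLa cells, and pooled cytosolic plus nuclear extracts were prepared. The myc-TEAD extract was incubated 30 min on ice with 200 μM compound, then an equal volume of GFP-YAP lysate was added for another 30 min. Complexes were pulled down with GFP-Trap or Myc-Trap beads and quantified by Western blot; n = 3.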
(In general: A western blot detects proteins with antibodies after separation by electrophoresis.)

Data set [10] relates to HeLa. The data set is described as follows: Cytotoxicity against human HeLa cells assessed as reduction in cell viability by measuring ethidium homodimer-1 uptake at 60 uM preincubated for 10 mins followed by ethidium homodimer-1 addition measured after 10 mins by fluorescence assay. Format: cell-based. A digest of the protocol:
as §1

Data set [11] addresses T1, Transcriptional enhancer factor TEF-1. The data set is described as follows: Inhibition of human HEK293 cell lysate derived YAP interaction with recombinant GST-tagged human TEAD1 (194 to 411 residues) expressed in Escherichia coli soluBL21 at 200 uM after 18 hrs by Western blot analysis. The format is subcellular. The procedure, abridged: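 GST–TEAD1 (about 5 μg) immobilized on glutathione resin beads, incubated with HEK293 whole-cell lysate containing endogenous YAP at 4 °C for 18 h. Resin washed; bound proteins eluted by boiling in Laemmli buffer. YAP and GST quantified by Western blot (anti-YAP, anti-GST); n = 2.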

Data set [12] deals with HeLa. The data set is described as follows: Inhibition of TNT1 m-RNA expression in human HeLa cells up to 80 uM incubated for 2 hrs followed by compound wash out and re-treatment for 4 hrs by NanoGlo assay. Format: functional, cell-based.
Data set [13] is filed under the species Rattus norvegicus. The data set is described as follows: Inhibition of TEAD in rat VSMC assessed as reduction in CTGF m-RNA expression incubated for 2 hrs followed by compound wash out and re-treatment for 4 hrs by NanoGlo assay.
The subject of data set [14] is HeLa. The data set is described as follows: Inhibition of 36B4 m-RNA expression in human HeLa cells up to 80 uM incubated for 2 hrs followed by compound wash out and re-treatment for 4 hrs by NanoGlo assay. Format: functional, cell-based.
In data set [15] the test system is HeLa. The data set is described as follows: Inhibition of TEAD in human HeLa cells assessed as reduction in CCN1 m-RNA expression incubated for 2 hrs followed by compound wash out and re-treatment for 4 hrs by NanoGlo assay. The format is cell-based.
The species entered for data set [16] is Rattus norvegicus. The data set is described as follows: Inhibition of TEAD in rat VSMC assessed as reduction in CCN1 m-RNA expression incubated for 2 hrs followed by compound wash out and re-treatment for 4 hrs by NanoGlo assay.
Data set [17] deals with VSMC. The data set is described as follows: Antiproliferative activity against rat VSMC assessed as reduction in EdU incorporation after 24 hrs by Hoechst 33342 staining-based fluorescence assay. The format is functional, cell-based. The procedure, abridged: as §3
Data set [18] concerns HeLa. The data set is described as follows: Antimigratory activity in human HeLa cells incubated for overnight followed by media replacement and measured every hour for 24 hrs by phase contrast microscopic analysis. Format: functional, cell-based. A digest of the protocol: as §4
Data set [19] relates to HeLa. The data set is described as follows: Inhibition of TEAD in human HeLa cells assessed as reduction in CTGF m-RNA expression incubated for 2 hrs followed by compound wash out and re-treatment for 4 hrs by NanoGlo assay. Format: cell-based.
In data set [20] the test system is VSMC. The data set is described as follows: Inhibition of TNT1 m-RNA expression in rat VSMC up to 80 uM incubated for 2 hrs followed by compound wash out and re-treatment for 4 hrs by NanoGlo assay. Format: functional, cell-based.
The target in data set [21] is T1, Transcriptional enhancer factor TEF-1. The data set is described as follows: Inhibition of GFP-tagged YAP1 (unknown origin) interaction with myc-tagged human TEAD1 expressed in human HeLa cells by measuring myc-TRAP at 200 uM incubated for 30 mins with myc-tagged human TEAD1 lysate followed by GFP-tagged YAP1 lysate addition measured after 30 mins by Western blot based immunoprecipitation assay. Format: cell-based. The procedure, abridged: as §5

Data set [22] can be described thus: Inhibition of TEAD (unknown origin) expressed in human HeLa cells after 6 hrs by nanoluciferase reporter gene assay. Format: cell-based. The procedure, abridged:
as §2

Calls of active or inactive are those of the source. The calls are words filed in the database; no cut-off is given here.

T1 sequence (P28347 whole entry): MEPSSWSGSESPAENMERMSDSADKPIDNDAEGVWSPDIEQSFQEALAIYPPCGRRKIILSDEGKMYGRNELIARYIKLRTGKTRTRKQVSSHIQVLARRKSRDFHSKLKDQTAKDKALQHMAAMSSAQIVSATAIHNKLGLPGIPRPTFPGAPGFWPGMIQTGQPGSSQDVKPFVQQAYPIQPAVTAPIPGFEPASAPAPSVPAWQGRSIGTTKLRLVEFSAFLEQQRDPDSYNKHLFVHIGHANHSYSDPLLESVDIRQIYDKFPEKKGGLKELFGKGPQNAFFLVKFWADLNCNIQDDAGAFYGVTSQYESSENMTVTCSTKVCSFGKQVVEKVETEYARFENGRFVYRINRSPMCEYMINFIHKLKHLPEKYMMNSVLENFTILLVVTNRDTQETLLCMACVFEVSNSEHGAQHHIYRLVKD

Turning to `O=C(NCCn1ncc2c(N3CCN(c4ncccn4)CC3)ncnc21)C12CC3CC(CC(C3)C1)C2`, in the data set on HeLa [1], the Activity result is on record as “Non-Toxic”. In addition, the inhibition with HeLa [2] is more than 60%.

On to `OCC(O)CN1CCNCC1` (stereo not given), for which the Activity entry in the data set on HeLa [3] was “Non-Toxic”. Besides, in the data set with HeLa [4], the inhibition entry was “inactive”.

With `COc1ccc2nc(NC3=NCN(Cc4ccco4)CN3)nc(C)c2c1`, in the data set with HeLa [1], the Activity entry was “Non-Toxic”. Besides, the inhibition in the data set with HeLa [2] is more than 60%.

For `Cc1ccc2c(c1)c1c3n2CCN(C[C@H](O)CN2CCN(C(=O)c4ccco4)CC2)[C@@H]3CCC1`, the Activity entry in the data set with HeLa [1] is “Non-Toxic”; with HeLa [5], “Dose-dependent effect”; with VSMC [7], “Dose-dependent effect”; with HeLa [10], “Non-Toxic”; in the data set with VSMC [17] it was “Dose-dependent effect”; in the data set with HeLa [18], “Dose-dependent effect”. For the same compound, the inhibition result in the data set on VSMC [6], in the data set on HeLa [12], in the data set on HeLa [14] and with VSMC [20] was “inactive” throughout. The inhibition entry in data set [8] was “Dose-dependent effect”; in the data set filed under Rattus norvegicus [13] it was “Dose-dependent effect”; with HeLa [2] it was more than 60%; in the data set with HeLa [15], “Dose-dependent effect”; in the data set listed under Rattus norvegicus [16] it was “Dose-dependent effect”; with HeLa [19] it was “Dose-dependent effect”. For the same compound, the inhibition entry in data set [9], in data set [11] and in data set [21] was “Active” in each case. For the same compound, in data set [22], half-maximal inhibition (IC50) was put at 110 µM.

On to `CCc1nc(C)nc(Oc2ccc(OCCOc3ccc(C)cc3C)nn2)n1`, for which, in the data set with HeLa [1], the Activity entry is reported as “Non-Toxic”. The inhibition in the data set with HeLa [2] was more than 60%.

With `O=C(O)c1ccco1`, in the data set with HeLa [3], the Activity result was “Non-Toxic”. Also, in the data set on HeLa [4], the inhibition entry was “inactive”.
